Measurements of several laboratories.
Compare with care: the assays were run in different laboratories.
Read-out: cell growth or viability

Structure (SMILES) | cell line | technique | tested at | time | quantity | result
CO[C@]1([C@@H]2CSC(=O)N2C2CCCC2)C[C@H]2C[C@@H](CC[C@H](C)/C=C\C=C\CC/C(C)=C\C(=O)O2)O1 | MDA-MB-231 | MTT | – | 72 h | IC50 | 5.07 µM
N.N.[Cl][Pt][Cl] | MDA-MB-231 | MTT | – | 72 h | GI50 | 4.18 µM
C/C1=C/C(=O)O[C@@H]2C[C@@H](CC[C@H](C)/C=C\C=C\CC1)O[C@@](O)([C@@H]1CSC(=O)N1)C2 | MDA-MB-231 | MTT | – | 72 h | IC50 | 4.19 µM
O=C(c1ccc(F)cc1)c1c[nH]c2ncc(-c3ccc(N4CCOCC4)nc3)cc12 | MRC5 | MTT | 10 µM | 48 h | viability | 68.1%
CO[C@]1([C@@H]2CSC(=O)N2CCCO)C[C@H]2C[C@@H](CC[C@H](C)/C=C\C=C\CC/C(C)=C\C(=O)O2)O1 | MDA-MB-231 | MTT | – | 72 h | IC50 | > 50 µM
COc1ccc(C(=O)c2c[nH]c3ncc(-c4ccc(N5CCNCC5)nc4)cc23)cc1 | MRC5 | MTT | 10 µM | 48 h | viability | 99.2%
COc1c2c(cc3c1OCO3)[C@]13C=C[C@H](OC)C[C@@H]1[N@](C2)C[C@H]3OC(=O)c1ccco1 | MRC5 | WST-1 | – | – | IC50 | > 10 µM
CCN1C(=O)SC[C@H]1[C@@]1(O)C[C@H]2C[C@@H](CC[C@H](C)/C=C\C=C\CC/C(C)=C\C(=O)O2)O1 | MDA-MB-231 | MTT | – | 72 h | IC50 | 7.19 µM
N.N.[Cl][Pt][Cl] | BEL-7404 | MTT | – | 48 h | IC50 | 13.1 µM
COc1ccc(C(=O)c2c[nH]c3ncc(-c4ccc(N5CCN(S(C)(=O)=O)CC5)nc4)cc23)cc1 | MRC5 | MTT | 10 µM | 48 h | viability | 70.1%
COc1cc2c(cc1OS(N)(=O)=O)CCN(Cc1cc(Br)c(OC)c(OC)c1)C2 | MDA-MB-231 | WST-1 | – | 96 h | GI50 | 0.03 µM
COc1cccc2c1C(=O)c1c(O)c3c(c(O)c1C2=O)C[C@@](O)(C(=O)CO)C[C@@H]3O[C@H]1C[C@H](N)[C@H](O)[C@H](C)O1 | LLC-PK11 | – | – | 48 h | IC50 | 0.9 µg/mL
O=C(c1cccc(F)c1)c1c[nH]c2ncc(-c3ccc(N4CCNCC4)nc3)cc12 | MRC5 | MTT | 10 µM | 48 h | viability | 66.2%
